Measurements collected from several papers.
Protocols differ between the studies behind these lines.
Target: Cyclin-dependent kinase 14 (CDK14, Homo sapiens, UniProt O94921)

| Structure (SMILES) | test | conditions | remaining binding |
| --- | --- | --- | --- |
| Cc1nc(C2CCN(C(=O)c3ccc(OC(F)(F)F)cc3N)CC2)c2ncc(N3CCN(C)CC3)cc2n1 | cell-free assay, competition with immobilised ligand | 1 µM | 100% |
| CN(c1nccc(-c2cnn3ncccc23)n1)C1CC1 | binding | 1 µM | 100% |
| FC(F)(F)Oc1cccc(-c2cnc3ccc(-c4ccncc4)nn23)c1 | cell-free assay, competition with immobilised ligand | 5 µM | 68% |
| Cc1cnc(Nc2ccc(C(=O)N3CCC(N4CCCC4)CC3)cc2)nc1-c1cc2ccccc2s1 | binding, competition with immobilised ligand | 1 µM | 100% |
| Cc1cc(C)c(-n2ccn3nc(-c4cccnc4)cc23)cc1NC(=O)c1cc(C#N)cc(S(F)(F)(F)(F)F)c1 | cell-free assay, competition with immobilised ligand | 0.1 µM | 100% |
| CCN1CCN(Cc2ccc(C(=O)Nc3ccc(C)c(Oc4ccc5c(c4)CC(=O)N5)c3)cc2C(F)(F)F)CC1 | binding, competition with immobilised ligand | 1 µM | 100% |
| O=C(NCC1CCOCC1)c1n[nH]cc1NC(=O)c1c(F)cccc1F | binding, competition with immobilised ligand | 1 µM | 79% |
| CC(=O)N1CCC(c2ccc(C(=O)NC3=NCCN3)cc2C(F)(F)F)CC1 | cell-free assay, competition with immobilised ligand | 1 µM | 100% |
| Cc1cnn2ncc(-c3ccnc(N(C)C)n3)c2c1 | binding | 1 µM | 91% |
| COc1cnc(Nc2cccc(S(N)(=O)=O)c2)nc1N1CCN(c2ccccc2)CC1 | binding, competition with immobilised ligand | 1 µM | 94% |
| c1cncc(-c2cccc(Nc3nccc(NC4CCCCC4)n3)c2)c1 | binding, competition with immobilised ligand | 10 µM | 90% |
| Cc1cc(NC(=O)c2cccc(S(F)(F)(F)(F)F)c2)cc(-n2ccn3nc(-c4cccnc4)cc23)c1 | cell-free assay, competition with immobilised ligand | 1 µM | 93.8% |
| F[C@@H]1CCN(c2nccc(-c3cnn4ncccc34)n2)C1 | binding | 1 µM | 100% |
| CN(C(=O)c1ccccc1)c1cc(N(C)c2ccc3c(c2)CCc2ccc(C(=O)NCCN4CCOCC4)cc2C3=O)ccc1F | cell-free assay, competition with immobilised ligand | 1 µM | 100% |
| N[C@@H]1CCN(c2nccc(-c3cnn4ncccc34)n2)C1 | binding | 1 µM | 100% |
| O=C(c1ccc(Nc2nccc(-c3cc4ccccc4s3)n2)cc1)N1CCC(N2CCCC2)CC1 | binding, competition with immobilised ligand | 1 µM | 100% |
| c1cnn2ncc(-c3ccnc(N4CCC45COC5)n3)c2c1 | binding | 1 µM | 88% |
| O=C(NCCCN1CCOCC1)c1ccc(Nc2ncc(Cl)c(-c3ccc(Cl)s3)n2)cc1 | binding, competition with immobilised ligand | 1 µM | 37% |
